# According to ChEMBL document CHEMBL1133855 (Bioorg Med Chem Lett, 2001):
# Legend:
# [1] = target: T1, Adenosine receptor A1 (Homo sapiens, UniProt P30542); test: Affinity for Adenosine A1 receptor by displacement of [3H]DPCPX from human cerebral cortex; type: tissue-based
# T1 sequence (P30542 whole entry): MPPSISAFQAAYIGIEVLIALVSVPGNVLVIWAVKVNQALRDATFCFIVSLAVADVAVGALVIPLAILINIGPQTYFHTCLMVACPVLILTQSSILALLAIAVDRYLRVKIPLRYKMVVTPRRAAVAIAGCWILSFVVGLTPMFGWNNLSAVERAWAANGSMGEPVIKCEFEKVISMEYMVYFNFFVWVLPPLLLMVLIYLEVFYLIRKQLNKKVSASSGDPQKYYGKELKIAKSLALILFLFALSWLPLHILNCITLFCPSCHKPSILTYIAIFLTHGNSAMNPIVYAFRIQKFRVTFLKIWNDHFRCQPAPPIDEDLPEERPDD
# Outline: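 Membranes from human cerebral cortex; competition against [3H]DPCPX. IC50 fitted by non-linear least squares and converted to Ki via Cheng–Prusoff; means ± SE of three experiments.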
# [2] = target: Adenosine receptor A2a (Homo sapiens, UniProt P29274); test: Affinity for A2a receptor by displacement of [3H]-CGS- 21680 from human striatum
# [3] = target: T2, Adenosine receptor A3 (Homo sapiens, UniProt P0DMS8); test: Displacement of [125I]AB-MECA from human Adenosine A3 receptor expressed in CHO cells; type: cell-based
# T2 sequence (P0DMS8 whole entry): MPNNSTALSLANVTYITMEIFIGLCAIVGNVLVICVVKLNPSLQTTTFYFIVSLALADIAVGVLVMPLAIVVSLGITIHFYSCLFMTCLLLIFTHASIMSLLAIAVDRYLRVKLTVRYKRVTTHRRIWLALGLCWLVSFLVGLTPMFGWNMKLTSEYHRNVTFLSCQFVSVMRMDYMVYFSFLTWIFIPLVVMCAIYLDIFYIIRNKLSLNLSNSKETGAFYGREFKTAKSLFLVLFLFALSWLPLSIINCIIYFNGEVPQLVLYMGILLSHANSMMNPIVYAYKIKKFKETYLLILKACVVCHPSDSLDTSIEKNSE
# Adenosine receptor A2a, sequence (P29274 whole entry): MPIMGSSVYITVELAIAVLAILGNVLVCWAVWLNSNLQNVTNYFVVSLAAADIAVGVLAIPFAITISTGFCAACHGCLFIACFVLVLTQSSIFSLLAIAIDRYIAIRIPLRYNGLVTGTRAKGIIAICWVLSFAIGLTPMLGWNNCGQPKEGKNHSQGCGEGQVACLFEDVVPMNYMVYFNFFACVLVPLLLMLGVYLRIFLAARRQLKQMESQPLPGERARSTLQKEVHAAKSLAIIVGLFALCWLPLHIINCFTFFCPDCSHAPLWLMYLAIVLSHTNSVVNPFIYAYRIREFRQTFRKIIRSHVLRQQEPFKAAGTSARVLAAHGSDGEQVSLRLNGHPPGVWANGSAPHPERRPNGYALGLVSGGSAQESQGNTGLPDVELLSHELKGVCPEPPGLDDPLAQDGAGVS
compound,measurement,setting,value
CCNC(=O)[C@H]1OC(n2cnc3c(NCCCCCCNc4ccc([N+](=O)[O-])c5nonc45)ncnc32)[C@H](O)[C@@H]1O (stereo not given in full),Ki,[1],> 10 µM
same,Ki,[2],6.08 µM
same,Ki,[3],0.0236 µM
CCNC(=O)[C@H]1OC(n2cnc3c(NCCCCNc4ccc([N+](=O)[O-])c5nonc45)ncnc32)[C@H](O)[C@@H]1O (stereo not given in full),Ki,[1],> 10 µM
same,Ki,[2],> 10 µM
same,Ki,[3],0.381 µM
CCNC(=O)[C@H]1OC(n2cnc3c(NCCNc4ccc([N+](=O)[O-])c5nonc45)ncnc32)[C@H](O)[C@@H]1O (stereo not given in full),Ki,[1],> 10 µM
same,Ki,[2],6.75 µM
same,Ki,[3],0.0558 µM
CCNC(=O)[C@H]1OC(n2cnc3c(NCCCCCCCCNc4ccc([N+](=O)[O-])c5nonc45)ncnc32)[C@H](O)[C@@H]1O (stereo not given in full),Ki,[1],3.48 µM
same,Ki,[2],5.1 µM
same,Ki,[3],0.00744 µM
CCNC(=O)[C@H]1OC(n2cnc3c(NCCCCCCCCCCNc4ccc([N+](=O)[O-])c5nonc45)ncnc32)[C@H](O)[C@@H]1O (stereo not given in full),Ki,[1],6.35 µM
same,Ki,[2],6.1 µM
same,Ki,[3],0.0281 µM
